Rows were chosen to be rich in hits. Some 3.8% of all compounds tested hit in one or more screens of this group.
BB579 growth dn: yeast BB579 growth reduction in restrictive medium; S. cerevisiae BB579 growth, OD615, 48 h; hit rate 0.51% among 140,000; AID 804; inhibition, % at 10 µM;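 active = inhibition above a set limit, 3 SD over the mean compound inhibition, cut at about 44% in these data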
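Assay system – yeast BB579 (DeaD) · Dosing – single compound dose of 10 µM, 0.25% DMSO final · Detection – OD615 turbidity measurement · Buffer or medium – CSMM-D restrictive synthetic medium containing dextrose (glucose) · Benchmarks – positive control amphotericin B 10 µg/mL · Incubation – 48 h exposure, 30 °C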
Measles CPE: protection of cells from measles virus; Measles virus-infected cells, CPE protection, absorbance; protection (pct of control), % at 4 µM; hit rate 1.5% among 140,000; AID 841; in the data active = protection mostly above about 24%, no sharp cut-off; inactive = mostly below about 26%
Yeast life ext: yeast lifespan extension. inhibition of the nicotinamide effect, % at 10 µM. hit rate 0.68% among 130,000. S. cerevisiae growth with nicotinamide, OD615; deaD strain in restrictive glucose medium;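 active = inhibition above a set limit, placed 3 SD over the median of all compounds, cut at about 26% in these data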
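Measured by: optical density (absorbance) at 615 nm; System: modified budding yeast, DeaD strain; Medium: restrictive CSMM-D dextrose medium; Timing: 4 h preincubation then 48 h treatment at 30 °C.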
RAM inhibit: yeast RAM network inhibition. hit rate 1.8% among 190,000. inhibition, % at 50 µM. AID 868. S. cerevisiae dse1pr::URA3 reporter, 5-FOA growth OD615, 2 d; analog-sensitive cbk1-as2 kinase mutant strain;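 active = inhibition above a set limit, 3 SD over mean compound inhibition, cut at about 8.4% in these data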;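 note: inhibition rescues growth on 5-FOA so higher OD means more RAM inhibition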
Hits are given with their value; i = inactive; nt = not tested or not shown.

SMILES | BB579 growth dn | Measles CPE | Yeast life ext | RAM inhibit
COc1cccc(C(=O)c2c[nH]c(C(=O)NCc3cccnc3)c2)c1 | nt | nt | nt | i
COc1ccc(Cc2nc(C(=O)Nc3ccccc3)cs2)cc1 | i | 66 | i | i
CCCN(CCC)c1nc2ccccc2n2c(C)nnc12 | i | 44 | i | i
CCOc1ccc(N2C(=O)CC(Sc3nc(-c4cccs4)cc(C(F)(F)F)c3C#N)C2=O)cc1 (stereo not drawn) | i | i | i | 11
O=S(=O)(NCc1ccco1)c1ccc(Cl)nc1 | i | i | i | i
Cc1ccc(NC(=O)COC(=O)CCC(=O)c2cccs2)c(C)c1 | nt | nt | nt | i
O=S1(=O)C=C(Sc2nc3ccccc3s2)c2ccccc21 | i | i | 69.1 | i
CCn1c(=O)c(=O)[nH]c2cc(C(=O)N3CCN(Cc4ccc5c(c4)OCO5)CC3)ccc21 | nt | nt | nt | i
COc1ccc(-c2cc(-c3ccccc3O)[nH]n2)cc1 | 75.7 | i | i | i
COC(=O)/C=C1/SC(=NC(=O)c2ccccc2)NC1=O | i | i | 28 | i
COc1ccc(C2CC(C)(c3ccc(OC)cc3OC)Nc3ccccc3N2)c(OC)c1 (stereo not drawn) | nt | nt | nt | i
O=C(CCNc1ccc(Cc2ccncc2)cc1)c1ccc([N+](=O)[O-])cc1 | nt | nt | nt | i
COc1ccc(C(=O)/C=C/c2ccc(OC3CSC3)cc2)cc1OC | i | i | i | 8.6
Cc1ccccc1Cc1c(C)nc2c(C(=O)NCc3ccco3)cnn2c1C | i | i | i | 10.4
CCOC(=O)c1c(-c2cccs2)csc1NC(=O)CSc1ncn[nH]1 | i | i | i | 9.4
CC(C)(C)C(=O)Cn1c(=N)n(Cc2ccccc2)c2ccccc21 | i | i | 32 | i
O=C(Nc1ccc(S(=O)(=O)NCc2ccco2)cc1)C1CCCCC1 | nt | nt | nt | i
COc1ccc(-c2cnc(SCC(=O)Nc3nc(C(C)(C)C)cs3)n2Cc2ccco2)cc1 | i | i | nt | i
COc1ccc(-c2cc(C(F)(F)F)nc(N3CCN(C)CC3)n2)cc1 | i | i | i | i
CCO[C@@H]1OC(C(=O)N2CCCCCCC2)=C[C@H](C2CCCCC2)[C@H]1CCCO | nt | nt | nt | i
COc1ccc(CCNC(=O)c2cc(CC(C)C)on2)cc1OC | i | 40 | i | i
Cc1noc(C)c1COc1ccc(C(=O)OCC(N)=O)cc1 | nt | nt | nt | i
O=C(Nc1nc(-c2nc3ccccc3s2)cs1)c1ccco1 | i | 49 | i | i
COc1ccc(-n2c(C)cc(/C=C3/SC(=S)N(C)C3=O)c2C)cc1 | i | i | i | i
O=S1(=O)CCN(C(CCO)c2cccc(C(F)(F)F)c2)CC1 (stereo not drawn) | nt | nt | nt | i
SMILES | BB579 growth dn | Measles CPE | Yeast life ext | RAM inhibit
Clc1ccccc1Cc1noc(CN2CCN(Cc3ccccn3)CC2)n1 | nt | nt | nt | i
O=S(=O)(c1ccccc1)c1cccc(S(=O)(=O)N2CCCCC2)c1 | i | i | i | i
CC1=CC(C)(C)Nc2ccc(OC(=O)CN3C(=O)c4cccc5cccc(c45)C3=O)cc21 | i | 45.3 | i | i
CCCSc1ccc(-c2nn(-c3ccccc3)cc2/C=C(/C#N)C(=O)N2CCOCC2)cc1 | i | i | i | 8.8
CN(O)/C=c1/ccc2c(n1)C(=O)C=CC=2 | 97 | i | i | i
Cc1[nH]nc2c1C(c1ccsc1C)C(C#N)=C(N)O2 (stereo not drawn) | i | i | i | i
O=C(CC(=O)NN=C1CCCCCC1)NCc1cccnc1 | nt | nt | nt | i
COC(=O)/C=C1\OC(c2ccccc2)=CC1=O | i | i | 38.0 | i
CNc1ccc(/C=C(\CCC(=O)O)c2nc3ccccc3s2)cc1[N+](=O)[O-] | i | i | i | 10.5
COCCNC(=S)N/N=C/c1ccc(OCc2ccc(C(=O)OC)cc2)cc1 | i | nt | i | i
Cc1ccccc1OC1C(=O)N(Cc2ccc3c(c2)OCO3)C1c1sccc1C (stereo not drawn) | i | i | i | 10
COc1cc(Sc2ccc(C)cc2)c(OC)cc1N | i | i | i | 10.9
CN1CCC(=NNC(=O)CSc2ccc(Cl)cc2)CC1 | nt | nt | nt | i
O=C(CN1CCCCCCC1)Nc1cccc(Cl)c1Cl | nt | nt | nt | i
COc1ccc([C@H]2[C@H](C(=O)OC(C)(C)C)N3N=Cc4ccccc4C3C23C(=O)c2ccccc2C3=O)cc1OC (stereo partly drawn) | i | i | 37.7 | i
COc1ccc(-c2noc(CSc3nnc(-c4ccncc4)n3-c3ccc(F)cc3)n2)cc1OC | i | i | 147.5 | i
C=CCn1c(O)c(C(CC)=NCCN2CCOCC2)c(=O)[nH]c1=O | i | i | 37.5 | i
CCOc1cc(OCC)cc(C(=O)NC(=S)Nc2cccc(C(F)(F)F)c2)c1 | i | i | i | 11
COC(=O)C(O)(CC(=O)Nc1cc(Cl)ccc1Cl)C(F)(F)F (stereo not drawn) | i | i | nt | i
COc1ccc(CNC(=O)CCSCc2ccccc2C)cc1 | nt | nt | nt | i
CCOC(=O)c1cnn(-c2nc(-c3ccc(F)cc3)cs2)c1C(F)(F)F | i | i | i | 9.2
COc1ccc(-n2nc(C#N)c(Cl)cc2=O)cc1 | nt | nt | nt | i
O=c1c(-c2ccc(Cl)cc2)[n+]([O-])c2ccccc2n1O | 99.8 | i | i | i
CCCCNC(=S)N/N=C1\C(=O)c2cccc3cccc1c23 | i | i | i | 9.1
COc1cc(C2C(C(=O)c3ccco3)=C(O)C(=O)N2CCc2ccccc2)ccc1O (stereo not drawn) | i | i | i | i
SMILES | BB579 growth dn | Measles CPE | Yeast life ext | RAM inhibit
CSc1nc(-c2ccccc2)nn1S(=O)(=O)c1ccccc1 | i | i | nt | i
CCN(CC)S(=O)(=O)c1cc(NS(=O)(=O)c2cccc(Cl)c2)ccc1C | i | i | i | i
Cc1ccc(-n2c3nc(=O)[nH]c(=O)c-3cc3cc([N+](=O)[O-])ccc32)cc1C | i | i | i | 9.4
CCCC(=O)NCCCc1nc2ccccc2n1C | i | i | i | i
Cn1c(CCCCCN)nc2ccccc21 | i | i | 30 | i
CCOc1cc(N2CCOCC2)c(OCC)cc1NC(=O)c1ccc(OCc2c(C)noc2C)c(OC)c1 | i | i | i | 8.7
O=C(CNC(=S)N(Cc1ccccc1)Cc1cccs1)NCc1ccc(F)cc1 | nt | nt | nt | 8.8
COC(=O)CN1C(=S)N(c2ccc(OC)cc2)C(=O)/C1=C/c1ccc(OC)cc1 | nt | nt | nt | 11
Cc1nc2sc3c(c2c(=O)o1)CC(C)(C)OC3 | i | i | 32 | i
Cc1oc2c(cc(NS(=O)(=O)c3ccc4c5c(cccc35)C(=O)N4)c3ccccc32)c1C(=O)OC(C)C | i | i | i | 9.2
O=C(OCc1csc(-c2ccccc2)n1)c1ccc(O)cc1 | nt | nt | nt | i
Cc1ccc(NC(=S)NCCSc2ccc(Cl)cc2)c(C)c1 | i | i | i | 11
COc1cccc(OCCn2cc(C(=O)c3ccco3)c3ccccc32)c1 | i | i | i | 10
O=[N+]([O-])c1ccc(N/N=C/c2c[nH]c3ccccc23)cc1 | i | i | i | i
Cc1ccccc1N=C1c2ccccc2C(=O)C1[N+](=O)[O-] (stereo not drawn) | nt | nt | nt | i
Cc1ccc(NC(=O)CN2CCN(CCN=CC3=C(O)CC(c4ccccc4)CC3=O)CC2)cc1 (stereo not drawn) | i | i | 60 | i
